ChEMBL document CHEMBL3091366, “New 5-Aryl-1H-imidazoles display in vitro antitumor activity against apoptosis-resistant cancer models, including melanomas, through mitochondrial targeting” (J Med Chem, 2013)
Activity calls are given as the source filed them. The rule behind the calls is not given here.

What was measured:
[1] = tested on: SK-MEL-5; experiment: Cytotoxicity against human SK-MEL-5 cells assessed as residual growth at 10 uM; assay type: functional
[2] = tested on: MDA-MB-231; experiment: Cytotoxicity against human MDA-MB-231 cells assessed as residual growth at 10 uM; assay type: functional
[3] = tested on: BT-549; experiment: Cytotoxicity against human BT549 cells assessed as residual growth at 10 uM; assay type: functional
[4] = tested on: SK-MEL-28; experiment: Induction of apoptosis in apoptotic-resistant human SK-MEL-28 cells at 5 uM after 24 to 72 hrs by TUNEL staining-based flow cytometry; assay type: functional, cell-based
Summary of the method: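 SKMEL-28 cells treated with 5 µM for 24, 48 and 72 h; apoptosis by TUNEL plus propidium iodide staining (APO-Direct kit) read by flow cytometry. Kit negative/positive controls, plus PC-3 cells untreated or given 1 µM narciclasine 72 h as internal controls. Quadruplicate (kit controls singlet); mean ± SEM.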

[5] = tested on: NCI-H322M; experiment: Cytotoxicity against human NCI-H322M cells assessed as residual growth at 10 uM; assay type: functional
[6] = Cytotoxicity against human Hs578T cells assessed as residual growth at 10 uM; assay type: functional, Hs-578T
[7] = tested on: MCF7; experiment: Cytotoxicity against human MCF7 cells assessed as residual growth at 10 uM; assay type: functional
[8] = tested on: HL-60(TB); experiment: Cytotoxicity against human HL-60(TB) cells assessed as residual growth at 10 uM; assay type: functional
[9] = tested on: HT-29; experiment: Cytotoxicity against human HT-29 cells assessed as residual growth at 10 uM; assay type: functional
[10] = tested on: SK-MEL-28; experiment: Induction of ROS production in human SK-MEL-28 cells at 5 uM by DCFH-DA staining-based flow cytometry; assay type: functional, cell-based; conditions: TDE = time-dependent effect
Summary of the method: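 SKMEL-28 cells exposed to 5 µM over a time course, washed twice, stained 1 h at 37 °C with 20 µM DCFH-DA in phenol red-free RPMI, washed twice, trypsinized; ROS-driven probe oxidation read as fluorescence by flow cytometry. Run once in quadruplicate; mean ± SEM.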

[11] = tested on: SK-MEL-28; experiment: Effect on oxygen consumption in human SK-MEL-28 cells at 10 uM by oxygraphic analysis; assay type: functional, cell-based
Summary of the method: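 Compound added directly at 10 µM to the oxygraph chamber holding SKMEL-28 cells; ROUTINE respiration recorded by Clark-electrode high-resolution respirometry at 37 °C in phenol red-free DMEM with glucose 1 g/L and pyruvate 110 mg/L, with stirring.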

[12] = tested on: MCF7; experiment: Cytotoxicity against apoptotic-sensitive human MCF7 cells assessed as growth inhibition after 72 hrs by MTT-based colorimetric assay; assay type: functional, cell-based; conditions: Homo sapiens, MCF7, 72 h
Summary of the method: (§1)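 MTT colorimetric assay, 72 h exposure to the fumarate salt. Read-out is reduction of MTT to formazan by living cells. IC50 is the concentration that reduces the whole cell population by 50%. Six replicates per condition. Where compounds were not tested on every line, apoptosis-sensitive lines were PC3, MCF-7, LoVo and B16F10, and apoptosis-resistant lines were U373, T98G, A549 and SK-MEL-28.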

[13] = tested on: T47D; experiment: Cytotoxicity against human T47D cells assessed as residual growth at 10 uM; assay type: functional
[14] = Cytotoxicity against human OVCAR4 cells assessed as residual growth at 10 uM; assay type: functional, OVCAR-4
[15] = tested on: UACC-62; experiment: Cytotoxicity against human UACC62 cells assessed as residual growth at 10 uM; assay type: functional
[16] = tested on: A549; experiment: Cytotoxicity against apoptotic-resistant human A549 cells assessed as growth inhibition after 72 hrs by MTT-based colorimetric assay; assay type: functional, cell-based; conditions: Homo sapiens, A549, 72 h; summary of the method: as §1
[17] = tested on: HCT-116; experiment: Cytotoxicity against human HCT116 cells assessed as residual growth at 10 uM; assay type: functional
[18] = tested on: LOX IMVI; experiment: Cytotoxicity against human LOXIMVI cells assessed as residual growth at 10 uM; assay type: functional
[19] = tested on: SK-OV-3; experiment: Cytotoxicity against human SKOV3 cells assessed as residual growth at 10 uM; assay type: functional
[20] = tested on: SN12C; experiment: Cytotoxicity against human SN12C cells assessed as residual growth at 10 uM; assay type: functional
[21] = tested on: SK-MEL-28; experiment: Cytotoxicity against apoptotic-resistant human SK-MEL-28 cells assessed as cell death at 5 uM after 72 hrs by quantitative videomicroscopy; assay type: functional, cell-based
Summary of the method: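 SK-MEL-28 cells exposed to 5 µM for 24, 48 and 72 h. Cell cycle was read by flow cytometry with propidium iodide plus TUNEL double staining (APO-Direct kit), in quadruplicate. Videomicroscopy photographed each field every 4 min over 72 h. Global growth is cells at a time point divided by cells at time 0; the treated/control ratio gives GGR. Cell death was judged from morphology. Run twice, in triplicate and in quadruplicate.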

[22] = tested on: SK-MEL-28; experiment: Effect on mitochondrial morphology in human SK-MEL-28 cells at 5 uM after 24 hrs by MitoTracker Green FM-based fluorescence microscopic analysis; assay type: functional, cell-based
Summary of the method: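 SKMEL-28 cells seeded on glass coverslips 48 h before treatment at 5 µM (3 to 48 h); two washes, mitochondria stained with 100 nM MitoTracker Green FM in phenol red-free RPMI for 30 min, rinsed twice, viewed by fluorescence microscopy. Three coverslips per condition.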

[23] = tested on: ACHN; experiment: Cytotoxicity against human ACHN cells assessed as residual growth at 10 uM; assay type: functional
[24] = tested on: OVCAR-8; experiment: Cytotoxicity against human OVCAR8 cells assessed as residual growth at 10 uM; assay type: functional
[25] = tested on: CCRF-CEM; experiment: Cytotoxicity against human CCRF-CEM cells assessed as residual growth at 10 uM; assay type: functional
[26] = Cytotoxicity against human NCI-ADR-RES cells assessed as residual growth at 10 uM; assay type: functional
[27] = tested on: PC-3; experiment: Cytotoxicity against apoptotic-sensitive human PC3 cells assessed as growth inhibition after 72 hrs by MTT-based colorimetric assay; assay type: functional, cell-based; conditions: Homo sapiens, PC-3, 72 h; summary of the method: as §1
[28] = tested on: K562; experiment: Cytotoxicity against human K562 cells assessed as residual growth at 10 uM; assay type: functional
[29] = tested on: MDA-MB-468; experiment: Cytotoxicity against human MDA-MB-468 cells assessed as residual growth at 10 uM; assay type: functional
[30] = tested on: LoVo; experiment: Cytotoxicity against apoptotic-sensitive human LoVo cells assessed as growth inhibition after 72 hrs by MTT-based colorimetric assay; assay type: functional, cell-based; conditions: Homo sapiens, LoVo, 72 h; summary of the method: as §1
[31] = tested on: M14; experiment: Cytotoxicity against human M14 cells assessed as residual growth at 10 uM; assay type: functional
[32] = tested on: SK-MEL-2; experiment: Cytotoxicity against human SK-MEL-2 cells assessed as residual growth at 10 uM; assay type: functional
[33] = tested on: NCI-H23; experiment: Cytotoxicity against human NCI-H23 cells assessed as residual growth at 10 uM; assay type: functional
[34] = tested on: SK-MEL-28; experiment: Effect on oxygen consumption in human SK-MEL-28 cells at 10 uM after 72 hrs by oxygraphic analysis; assay type: functional, cell-based
Summary of the method: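 SKMEL-28 cells pre-incubated 72 h with 10^-5 M compound or untreated; five million cells per chamber in phenol red-free DMEM (glucose 1 g/L, pyruvate 110 mg/L). ROUTINE respiration recorded by high-resolution respirometry (Clark electrode), 37 °C, continuous stirring from chamber closure; O2 consumption slopes taken as routine respiration.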

Question: What does the source list for `C=CCCCCOc1ccccc1-c1cnc(OCCCCC=C)n1C`?
Answer: Activity [1]: 83.67%; Activity [2]: 66.46%; Activity [3]: 96.77%; Activity [4]: inactive; Activity [5]: 71.99%; Activity [6]: 66.38%; Activity [7]: 42.18%; Activity [8]: 66.52%; Activity [9]: 18.11%; Activity [10]: tde; Activity [11]: inactive; IC50 [12]: 5 µM; Activity [13]: 61.88%; Activity [14]: 97.91%; Activity [15]: 55.73%; IC50 [16]: 7 µM; Activity [17]: 61.02%; Activity [18]: 69.06%; Activity [19]: 74.99%; Activity [20]: 91.09%; Activity [21]: inactive; Activity [22]: inactive; Activity [23]: 84.54%; Activity [24]: 83.91%; Activity [25]: 80.85%; Activity [26]: 30.38%; IC50 [27]: 9 µM; Activity [28]: 30.53%; Activity [29]: 25.48%; IC50 [30]: 5 µM; Activity [31]: 72.63%; Activity [32]: 46.08%; Activity [33]: 76.02%; Activity [34]: Active
